In data set [1] the test system is mouse embryo cell lines 3T3-L1. Kind of data set: MTT assay. It is filed as cell-based. The following applies: for IC50: Mus musculus, 3T3-L1, read-out: 3T3-L1 IC50. In a few lines: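 MTT metabolic-activity assay in mouse embryo 3T3-L1 cells exposed to a range of test-compound concentrations. Percent viability was calculated by formula and plotted against concentration in μg ml−1. IC50 was taken from the dose–response curve as the concentration giving 50% growth suppression.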
On the technique in general: Tetrazolium dyes change colour on reduction, which living cells bring about.

For data set [2], the system named is 3T3-L1 cells. Kind of data set: Scratch wound assay. The note with it: 3T3-L1, 24 hours. It is filed as cell-based, mouse. An outline of the steps:
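Scratch assay: 3T3-L1 cells were grown to confluence, then wounded with a pipette tip and treated with test compounds. Wound width was measured at the time of scratching and again after 24 h.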

Data set [3] has as its system mice. Nature of the data set: Acute oral toxicity study. The class given is in vivo. In a few lines:
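OECD 420 fixed-dose procedure in mice. Animals were dosed orally in stepwise groups at fixed doses of 5, 50, 300 and 2000 mg kg−1. Further groups received higher or lower fixed doses depending on the presence or absence of toxicity or death. Read-outs were clinical signs of toxicity and mortality.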

The test system of data set [4] is diabetic rats. Nature of the data set: Full thickness excision wound model in STZ-nicotinamide diabetic rats. It is filed as in vivo, Wistar male albino rats.
Data set [5] addresses HIF-1α prolyl hydroxylase-2 (PHD2). The note with it: PHD2 inhibition; cited from earlier work.
For data set [6] the following is noted: Phase 2 trial; cited from earlier work.

pIC50: −log10 of the molar value. ≈ marks a conversion by molar mass, not a printed value.

On to `c1ccc(-c2cc(-c3ccccc3)n(CN(c3ccccc3)c3ccccc3)n2)cc1` [CDPA, N-[(3,5-diphenylpyrazol-1-yl)methyl] -N-phenylaniline], for which the 50% inhibitory concentration (IC50) in data set [1] was found to be 132 µg/mL (≈ 328 µM).

Regarding `c1ccc(-c2cc(-c3ccccc3)n(Cn3ccnc3)n2)cc1` [CI, 1-(Imidazol-1-ylmethyl) −3,5-diphenylpyrazole], the half-maximal inhibitory concentration (IC50) in data set [1] was found to be 107 µg/mL (≈ 355 µM). For the same molecule, the “Activity compared to the positive control hyaluronic acid” value in data set [2] is recorded as “comparable activity”. In addition, the “Acute oral toxicity outcome” value is “died” in data set [3] (oral, 2000 mg kg^−1); “no adverse effects or fatality” in data set [3] (oral, 5, 50, and 300 mg kg^−1). Further, the “Wound contraction (%)” value in data set [4] (High dose 150 mg kg^−1, oral, Day 3) was 24.5 ± 0.48 %; in data set [4] (High dose 150 mg kg^−1, oral, Day 7), 31.25 ± 0.39 %; in data set [4] (High dose 150 mg kg^−1, oral, Day 11), 64.00 ± 0.44 %; in data set [4] (Low dose 75 mg kg^−1, oral, Day 3), 18.25 ± 0.55 %; in data set [4] (Low dose 75 mg kg^−1, oral, Day 7) it was 24.50 ± 0.30 %; in data set [4] (Low dose 75 mg kg^−1, oral, Day 11), 41.5 ± 0.43 %. The “Wound contraction (%)” value in data set [4] (Low dose 75 mg kg^−1, oral, Day 15) is given as 55.77 ± 0.42 %. The “Wound healing in rats” value in data set [4] (oral, diabetic rats) was “improved wound healing”.

Regarding `c1ccc(-c2cc(-c3ccccc3)n(Cn3cccn3)n2)cc1` [CP, 3,5-Diphenyl-1-(pyrazole-1-ylmethyl) pyrazole], in data set [1], the IC50 is 111 µg/mL (≈ 371 µM). Further, the “Activity compared to the positive control hyaluronic acid” value in data set [2] was “comparable activity”.

`O=C(O)CNC(=O)c1nc(Cl)c2ccccc2c1O` [FG-2216]: the pIC50 in data set [5] was 5.41. Also, in data set [6], the Fatal outcome is given as “one patient died of hepatic necrosis” and the “Liver enzyme test results” value is “aberrant liver enzyme test results”.

Take Hyaluronic acid [reference compound]: in data set [1] (MTT assay, 3T3-L1), the “3T3-L1 IC50” value was 112.59 µg/mL.

The IC50 is the midpoint of a concentration-inhibition curve. As a reminder, the pIC50 is the negative decadic logarithm of the IC50, by convention in mol/L.
